Runt-CBFb FRET = inhibitors of RUNX1 Runt–CBFb binding, primary screen, biochemical, FRET, Cerulean-Runt, Venus-CBFb, uHTS. Runt-related transcription factor 1 (Homo sapiens) + Core-binding factor subunit beta …. Cerulean-Runt/Venus-CBFb FRET ratio 530/480, 1 h. 0.46% of 220,000 active. inhibition, % at 20 µM. AID 1496, 2009;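 active means inhibition over about 50% at 20 µM in the single-dose screen, limit read from the data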
Target sequence (Q01196 whole entry, looked up): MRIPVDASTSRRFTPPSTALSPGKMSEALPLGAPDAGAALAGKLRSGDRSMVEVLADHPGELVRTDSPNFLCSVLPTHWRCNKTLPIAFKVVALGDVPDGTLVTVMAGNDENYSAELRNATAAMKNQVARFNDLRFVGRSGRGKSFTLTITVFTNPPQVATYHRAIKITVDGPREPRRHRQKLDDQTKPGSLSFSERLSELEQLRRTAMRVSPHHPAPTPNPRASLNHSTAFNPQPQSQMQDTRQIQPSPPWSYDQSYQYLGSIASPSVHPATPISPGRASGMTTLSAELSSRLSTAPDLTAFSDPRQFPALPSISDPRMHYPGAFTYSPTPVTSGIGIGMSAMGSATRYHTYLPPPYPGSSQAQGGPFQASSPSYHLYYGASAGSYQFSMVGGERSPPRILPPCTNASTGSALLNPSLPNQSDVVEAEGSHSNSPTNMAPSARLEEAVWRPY
Target sequence (Q13951 whole entry, looked up): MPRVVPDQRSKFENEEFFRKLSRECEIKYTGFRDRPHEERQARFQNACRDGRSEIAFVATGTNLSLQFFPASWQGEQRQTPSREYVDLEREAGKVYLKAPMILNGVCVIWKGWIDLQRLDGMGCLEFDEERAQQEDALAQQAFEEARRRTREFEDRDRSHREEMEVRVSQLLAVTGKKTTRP
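Reagent – Venus-CBFb binding partner, 100 nM · Assay system – Cerulean-tagged RUNX1 Runt domain (FRET donor) fusion protein · Input – 100 nM per protein · Incubation – two 1 h room-temperature incubations shielded from light · Measured by – FRET fluorescence · Medium – Tris buffer pH 7.5 with salts and BSA · Benchmarks – unlabeled CBFb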
RanGTP-Imp inh = inhibitors of RanGTP-importin-beta interaction, primary screen, biochemical, FRET, CFP-Ran, YFP-importin-beta, homogeneous; AID 2216, 2009; 1.1% of 300,000 active; cell-free CFP-Ran/YFP-importin-beta FRET ratio; inhibition, % (test concentration not listed); Ran GTPase (GTP-bound) - importin-beta complex;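 active means more than half of the replicate wells show a fall in the fluorescence ratio signal beyond about 16%, limit read from the data, passing the limit was not always enough; inconclusive means exactly half of the replicate wells pass the set limit; inactive means fewer than half of replicates pass the limit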
Hck Nef HTS = inhibitors of Nef-activated human Hck kinase, primary screen, biochemical, Z-Lyte FRET, 384-well, Hck-YEEI; Tyrosine-protein kinase HCK (Homo sapiens), P08631; Recombinant Hck-YEEI plus Nef, Z-Lyte FRET kinase assay; inhibition, % at 20 µM; 0.68% of 220,000 active; AID 463187, 2010;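 active means Hck-Nef kinase inhibition above about 50%, limit read from the data; inactive means inhibition below that limit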
Runt-SMMHC FRET = inhibitors of RUNX1 Runt–CBFb-SMMHC binding, primary screen, biochemical, FRET, Cerulean-Runt, Venus-CBFb-SMMHC, uHTS | AID 1434, 2008 | Runt-related transcription factor 1 (Homo sapiens) + Core-binding factor subunit beta … | inhibition, % at 20 µM | 0.74% of 220,000 active | Cerulean-Runt/Venus-CBFb-SMMHC FRET ratio 530/480, 1 h;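 active means mean inhibition across duplicate retests at 20 µM reaching about 50%, limit read from the data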;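 further: inhibitors lower the FRET ratio by blocking Runt binding to CBFb-SMMHC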
Each line names hits and unclear results; the compound was inactive in the other large screens. Shown are actives, neighbours in structure and some others; about 1.9% of the full set was active somewhere.

CCC(=O)Nc1cc(=O)[nH]c2nc(-c3ccc(Cl)cc3)nn12	none
Clc1ccc2oc(-c3cccnc3NCc3ccccc3)nc2c1	Hck Nef HTS 90
COC(=O)c1cc(S(=O)(=O)NCc2cccs2)c[nH]1	none (no result: Runt-CBFb FRET, Hck Nef HTS, Runt-SMMHC FRET)
CCN(CC)CCN1C2=C(C(=O)CC(C)(C)C2)C(c2cccc(F)c2)C2=C1CC(C)(C)CC2=O	Runt-CBFb FRET 83.1, RanGTP-Imp inh 95.9, Runt-SMMHC FRET 86.3
COC(=O)c1ccccc1NC(=O)CN(c1c(C)cccc1C)S(C)(=O)=O	none (no result: Runt-CBFb FRET, Hck Nef HTS, Runt-SMMHC FRET)
Cc1cc(N/N=C/c2ccc(O)cc2O)c2ccccc2n1	none (no result: Runt-CBFb FRET, Hck Nef HTS, Runt-SMMHC FRET)
O=C(NCc1nc(-c2ccc(Cl)cc2)no1)c1ccc2c(c1)OCO2	none (no result: Runt-CBFb FRET, Hck Nef HTS, Runt-SMMHC FRET)
Cc1ccc(C2C3CN(C(C)C)CC=C3C(C#N)=C(N)C2(C#N)C#N)cc1 (stereo unspecified)	Runt-CBFb FRET 80.6, RanGTP-Imp inh 63.2, Runt-SMMHC FRET 62.6 (no result: Hck Nef HTS)
O=C(c1ccc(Cl)cc1[N+](=O)[O-])N(Cc1ccccc1)Cc1ccccc1	none
COCCNC(=O)c1c(N)n(CCCn2ccnc2)c2nc3ccccc3nc12	RanGTP-Imp inh 113
Cc1cc(C(N)=O)c2cc(Br)ccc2n1	RanGTP-Imp inh 27
CC1(c2ccccc2)NC(=O)N(NC(=O)COC(=O)c2cc(Br)ccc2O)C1=O (stereo unspecified)	none (no result: Runt-CBFb FRET, Hck Nef HTS, Runt-SMMHC FRET)
CC(C)N1CCc2c(sc(NC(=O)c3ccc(S(=O)(=O)N(C)CC4CCCO4)cc3)c2C(N)=O)C1 (stereo unspecified)	RanGTP-Imp inh 72 (no result: Runt-CBFb FRET, Hck Nef HTS, Runt-SMMHC FRET)
CCN(CC)CCNC(=O)c1cc(-c2ccc(Br)s2)nc2ccccc12	none (no result: Runt-CBFb FRET, Hck Nef HTS, Runt-SMMHC FRET)
COc1cccc(C(=O)c2c[nH]c(C(=O)NCCCN3CCOCC3)c2)c1	none
CCCc1cc2c(=O)c(-c3cscn3)c(C(=O)OCC)oc2cc1O	RanGTP-Imp inh inconclusive
Cc1ccc(S(=O)(=O)Nc2cccc(Cl)c2)cc1NC(=O)c1cccnc1	RanGTP-Imp inh 62.3
COc1cccc(/C=N\NC(C)=O)c1OC/C=C/c1ccccc1	none (no result: Runt-CBFb FRET, Hck Nef HTS, Runt-SMMHC FRET)
Cc1nnc(SCc2nnc(-c3cccs3)o2)s1	RanGTP-Imp inh 174.7
CCCc1cc(NCC2CCCO2)n2c(nc3ccccc32)c1C#N (stereo unspecified)	RanGTP-Imp inh 52, Hck Nef HTS 121, Runt-SMMHC FRET 55
CN(C)CCCN(Cc1ccccc1)C(=S)Nc1ccc(OC(F)F)cc1	RanGTP-Imp inh 18
Cc1csc2c(=O)sc(NC(=O)c3ccco3)nc12	Runt-SMMHC FRET 59
COCCNC(=O)c1cc2c(=O)n3cccc(C)c3nc2n(Cc2ccncc2)c1=N	RanGTP-Imp inh 192, Hck Nef HTS 151
O=c1[nH]c(N/N=C\c2ccc(F)cc2)nc2ccccc12	RanGTP-Imp inh 38
O=C(/C=C/c1ccc([N+](=O)[O-])cc1)Nc1ncc([N+](=O)[O-])s1	none (no result: RanGTP-Imp inh)
O=C(CN1C(=O)NC(Cc2c[nH]c3ccccc23)C1=O)NCC(F)(F)F (stereo unspecified)	none (no result: Runt-CBFb FRET, Hck Nef HTS, Runt-SMMHC FRET)
CNC(=O)CSc1nc2ccccc2c(=O)n1CCc1ccccc1	none (no result: Runt-CBFb FRET, Hck Nef HTS, Runt-SMMHC FRET)
Cc1ccc(C)c(C2NC(=O)c3ccccc3N2)c1 (stereo unspecified)	none
COc1ccc(C2C(C(=O)c3cccs3)=C(O)C(=O)N2c2nncs2)cc1 (stereo unspecified)	Runt-SMMHC FRET 103.3
COC(=O)/C(C#N)=C/c1c(N2CCN(C)CC2)nc2ccccn2c1=O	RanGTP-Imp inh 107 (no result: Runt-CBFb FRET, Hck Nef HTS, Runt-SMMHC FRET)
CCC/C=N/NC(=O)c1ccc(F)cc1	none
CC1(C)CC(=O)C2=C(C1)N(CCN1CCOCC1)C1=C(C(=O)CC(C)(C)C1)C2c1cccc(Cl)c1	RanGTP-Imp inh 111.1 (no result: Runt-CBFb FRET)
O=C(CN1C(=O)CSc2ccc(S(=O)(=O)N3CCOCC3)cc21)NCCCN1CCOCC1	RanGTP-Imp inh 151.4
O=[N+]([O-])c1cc(C(F)(F)F)ccc1NCC1CCCO1 (stereo unspecified)	none (no result: Runt-CBFb FRET, Hck Nef HTS, Runt-SMMHC FRET)
CC1CCN(C(=O)CSc2nc3ccccc3s2)CC1	RanGTP-Imp inh 28
O=C(O)c1c2c(nc3ccccc13)/C(=C/c1c(F)cccc1F)CCC2	RanGTP-Imp inh 75.0 (no result: Runt-CBFb FRET, Hck Nef HTS, Runt-SMMHC FRET)
CCOc1cc(C=O)ccc1OS(=O)(=O)c1ccc(NC(C)=O)cc1	none
CCCCOC(=O)CSC1=C(C#N)C(c2ccccc2OCC)C(C#N)C(=O)N1 (stereo unspecified)	RanGTP-Imp inh inconclusive
CCOc1ccc(C2C3=C(CC(C)(C)CC3=O)N(CC(=O)O)C3=C2C(=O)CC(C)(C)C3)cc1OCC	none (no result: Runt-CBFb FRET, Hck Nef HTS, Runt-SMMHC FRET)
COc1cc(/C=C2\SC(c3ccc(C)cc3)=NC2=O)cc(OC)c1O	none
COc1ccc(NC(=O)CN2C(=O)NC(c3ccccc3)(c3ccccc3)C2=O)cc1OC	RanGTP-Imp inh 31 (no result: Runt-CBFb FRET, Hck Nef HTS, Runt-SMMHC FRET)
Cn1cnnc1SCC(=O)c1c[nH]c2ccccc12	RanGTP-Imp inh 31.3
COC(=O)C1=CN(Cc2ccc(OC)c(OC)c2)C=C(C(=O)OC)C1c1cccc(OC)c1OC	RanGTP-Imp inh 72.6 (no result: Runt-CBFb FRET, Hck Nef HTS, Runt-SMMHC FRET)
O=C(Nc1c(O)c2ccccc2[nH]c1=O)c1ccco1	none
Cc1ccc(S(=O)(=O)/C(C#N)=C/c2c(N3CCN(C)CC3)nc3ccccn3c2=O)cc1	RanGTP-Imp inh 65
CCCNc1cc(C)c(C#N)c2nc3ccccc3n12	none (no result: RanGTP-Imp inh)
Cc1ccc(C(=O)/C=C/c2cn(CN3CCN(C)CC3)c3ccccc23)cc1	RanGTP-Imp inh 72.5
Clc1cncc(Cl)c1NNc1c2ccccc2nc2ccccc12	Runt-CBFb FRET 128, RanGTP-Imp inh 23, Runt-SMMHC FRET 83
C=CCN1C(=O)C(CC(=O)Nc2ccc(OCCC)cc2)N(CCCN2CCN(Cc3ccccc3)CC2)C1=S (stereo unspecified)	none
CCn1c(SCC(=O)Nc2cc(C)on2)nc2sc3c(c2c1=O)CCCC3	RanGTP-Imp inh inconclusive, Hck Nef HTS 53.0
CCCCCCOc1ccc(N2C(=O)CC(N(CCc3ccc(S(N)(=O)=O)cc3)C(C)=O)C2=O)cc1 (stereo unspecified)	none
COc1cc(OC)c(NS(=O)(=O)c2cc3[nH]c(=O)c(=O)[nH]c3cc2C)cc1Cl	none (no result: Runt-CBFb FRET, Hck Nef HTS, Runt-SMMHC FRET)
CC1CC(C)CN(CCCNC(=O)CN2C(=O)COc3ccc(S(=O)(=O)N4CCOCC4)cc32)C1 (stereo unspecified)	none (no result: Runt-CBFb FRET, Hck Nef HTS, Runt-SMMHC FRET)
COc1ccc(-c2cc(C(F)(F)F)c(C#N)c(=O)[nH]2)cc1	RanGTP-Imp inh 49.4, Runt-SMMHC FRET 105.0
CCSc1nnc(NC(=O)CSc2nccn2-c2cc(C)cc(C)c2)s1	RanGTP-Imp inh 26
CC(C)OC(=O)c1c2nc3ccccc3nc2n2c1[nH]c(=O)c1ccccc12	Runt-SMMHC FRET 62
Cc1nnc(NC(=O)C(C)Sc2nnc(-c3ccco3)n2C(C)C)s1 (stereo unspecified)	none (no result: Runt-CBFb FRET, Hck Nef HTS, Runt-SMMHC FRET)
O=S(=O)(Nc1ccc(-c2nc3cccnc3s2)cc1)c1cc(F)ccc1F	Hck Nef HTS 115, Runt-SMMHC FRET 85
